ChEMBL document CHEMBL1154009, “Identification, synthesis and SAR of amino substituted pyrido[3,2b]pyrazinones as potent and selective PDE5 inhibitors” (Bioorg Med Chem Lett, 2009)

Assays:
[1] = molecular target: cGMP-specific 3',5'-cyclic phosphodiesterase (Homo sapiens, UniProt O76074); assay: Inhibition of PDE5
[2] = Inhibition of PDE6
[3] = Inhibition of PDE11
[4] = Selectivity ratio of IC50 for PDE6 to IC50 for PDE5
[5] = Selectivity ratio of IC50 for PDE11 to IC50 for PDE5
[6] = Half life in Sprague-Dawley rat at 2 mg/kg, po and 2mg/kg, iv; type: ADME, organism-based; parameters: dose 2 mg/kg, route oral; details: in vivo
Outline: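 Sprague Dawley rats (n = 3) dosed IV at 2 mpk in 70% PEG400/20% 0.05 M citrate buffer/10% ethanol, pH 5.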

[7] = Aqueous solubility at pH 7.4; type: physicochemical; details: aqueous medium

Row | Compound | IC50 [1] [nM] | IC50 [2] [nM] | IC50 [3] [nM] | Ratio IC50 [4] | Ratio IC50 [5] | half-life [6] [h] | solubility [7] [µM]
1 | CCCOCCn1c(=O)c(NCC2CCOCC2)nc2ccc(-c3ccncc3)nc21 | 33.9 | 1170 | > 2000 | – | – | – | –
2 | CCCOCCn1c(=O)c(NCCN2CCOCC2)nc2ccc(-c3ccc(F)cc3)nc21 | 33.3 | 1850 | > 2000 | – | – | – | –
3 | CCOCCn1c(=O)c(NCC2CCOCC2)nc2ccc(-c3ccc(F)cc3)nc21 | 149 | – | – | – | – | – | –
4 | CC(C)Cn1c(=O)c(NCC2CCOCC2)nc2ccc(-c3ccc(F)cc3)nc21 | 224 | – | – | – | – | – | –
5 | CCCOCCn1c(=O)c(NCC2CCOCC2)nc2ccc(-c3ccc(F)cc3)nc21 | 22.4 | > 2000 | > 2000 | – | – | – | –
6 | Nc1nc2ccc(-c3ccc(F)cc3)nc2n(CC2CCCCC2)c1=O | 28.5 | 114 | 145 | – | – | – | –
7 | CCCn1ccc(=O)c2c(N)nc(-c3ccccc3)cc21 | 51 | 6 | – | – | – | – | –
8 | CCCCCN1C(=O)CN(C)c2ncc(-c3ccc(F)c(F)c3)cc21 | 43 | 1160 | > 2000 | – | – | – | –
9 | COc1ccc(Cn2c(=O)ccc3ccc(-c4ccncc4)cc32)cc1 | 25 | 150 | 41 | – | – | – | –
10 | CCCOCCn1c(=O)c(NCC(=O)N(C)C)nc2ccc(-c3ccc(OC)nc3)nc21 | 14.5 | 1190 | 1210 | > 100 | > 600 | – | –
11 | CCCOCCn1c(=O)c(NCCN2CCOCC2)nc2ccc(-c3c(C)noc3C)nc21 | 36.5 | 1980 | > 2000 | – | – | – | –
12 | O=c1c(NCC2CCOCC2)nc2ccc(-c3ccc(F)cc3)nc2n1Cc1ccccn1 | 20.3 | 920 | 970 | – | – | – | –
13 | CC(C)OCCn1c(=O)c(NCCN2CCOCC2)nc2ccc(-c3ccc(F)c(F)c3)nc21 | 52.5 | 979 | 1660 | – | – | – | –
14 | CCCOCCn1c(=O)c(NCCN2CCOCC2)nc2ccc(-c3cnc(OC)nc3)nc21 | 26.7 | > 2000 | > 2000 | – | – | – | –
15 | CCCOCCn1c(=O)c(NCCN2CCOCC2)nc2ccc(-c3ccc(=O)[nH]c3)nc21 | 534 | – | – | – | – | – | –

Now those with a lower IC50 [1], led by results:

Row | IC50 [1] [nM] | IC50 [2] [nM] | IC50 [3] [nM] | Ratio IC50 [4] | Ratio IC50 [5] | half-life [6] [h] | solubility [7] [µM] | Compound
16 | 2.4 | 317 | 1540 | > 100 | > 600 | 3 | – | CCCOCCn1c(=O)c(NCCN2CCOCC2)nc2ccc(-c3ccc(OC)nc3)nc21
17 | 4.6 | 240 | 405 | > 100 | – | – | – | O=c1c(NCCN2CCOCC2)nc2ccc(-c3ccc(F)cc3)nc2n1CC1CCCCC1
18 | 0.3 | 32 | 8.1 | – | – | – | – | COc1ccc(-c2ccc3nc(NCC4CCOCC4)c(=O)n(CC4CCCCC4)c3n2)cn1
19 | 1.3 | 10.1 | 345 | – | 100 | – | – | COc1ccc(Cn2c(=O)c(NCCN3CCOCC3)nc3ccc(-c4ccc(F)cc4)nc32)cc1
20 | 0.9 | 33.5 | 36.5 | – | – | – | – | O=c1c(NCC2CCOCC2)nc2ccc(-c3ccncc3)nc2n1CC1CCCCC1
21 | 2 | 11.6 | 482 | – | 100 | – | – | COc1ccc(Cn2c(=O)c(NCCN3CCOCC3)nc3ccc(-c4ccc(F)c(F)c4)nc32)cc1
22 | 2.9 | 112 | 79.2 | – | – | – | – | O=c1c(NCC2CCOCC2)nc2ccc(-c3ccc(O)nc3)nc2n1CC1CCCCC1
23 | 3 | 459 | 324 | > 100 | – | – | – | O=c1c(NCC2CCOCC2)nc2ccc(-c3ccc(F)cc3)nc2n1CC1CCCCC1
24 | 1.6 | 195 | 213 | > 100 | – | – | – | O=c1c(NCCN2CCOCC2)nc2ccc(-c3ccc(F)c(F)c3)nc2n1CC1CCCCC1
25 | 1 | 41.6 | 286 | – | – | – | – | Cc1noc(C)c1-c1ccc2nc(NCCN3CCOCC3)c(=O)n(CC3CCCCC3)c2n1
26 | 2.5 | 375 | 474 | – | – | – | – | O=c1c(NCC2CCOCC2)nc2ccc(-c3ccc(F)cc3)nc2n1Cc1cccnc1
27 | 13.4 | 871 | 558 | – | – | – | – | O=c1c(NCc2cccnc2)nc2ccc(-c3ccc(F)cc3)nc2n1CC1CCCCC1
28 | 0.3 | 72 | 7.7 | – | – | – | – | COc1ccc(-c2ccc3nc(NCC(=O)N(C)C)c(=O)n(CC4CCCCC4)c3n2)cn1
29 | 2.7 | 910 | 390 | – | – | – | – | O=c1c(NCC2CCOCC2)nc2ccc(-c3ccc(F)cc3)nc2n1Cc1cc(F)cc(F)c1
30 | 3.5 | > 2000 | 90.9 | – | – | – | – | CN(C)C(=O)CNc1nc2ccc(-c3ccc(F)cc3)nc2n(CC2CCCCC2)c1=O
31 | 0.3 | 36.3 | 8.2 | – | – | – | – | COc1ncc(-c2ccc3nc(NCC4CCOCC4)c(=O)n(CC4CCCCC4)c3n2)cn1
32 | 0.4 | 25.2 | 5.9 | – | – | – | < 3 | COc1ccc(-c2ccc3nc(NCCN4CCOCC4)c(=O)n(CC4CCCCC4)c3n2)cn1
33 | 2.3 | 350 | 1230 | > 100 | > 600 | – | – | CCCOCCn1c(=O)c(NCC2CCOCC2)nc2ccc(-c3ccc(OC)nc3)nc21
